Screening data deposited in PubChem BioAssay by Broad Institute.
An excerpt weighted towards active compounds, which were near 3.1% of everything screened.
Cneo AK release: causes C. neoformans cell lysis. AID 651654. adenylate kinase release luminescence, 4 h; normalised: neutral wells 0, clomiphene wells 100. 360,000 tested, 0.2% active. lysis activity, % at 15 µM;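 active = mean lysis activity across replicates of at least 80%, whatever share of replicates individually reach that level; inactive = mean lysis activity below 80%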
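Signal: Adenylate kinase release luminescence | Assay system: Log-phase Cryptococcus neoformans yeast cells | Input: Cells at 5 × 10^6 per mL | Buffer or medium: Fresh YPD growth medium | Compound: Single dose | Schedule: Static 4 h at 37 °C with compound, 1 h detection | Controls: Clomiphene | Read-out: Luminescence rise reflecting yeast cell lysis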
GSIS activator: primary screen for activators of insulin secretion dependent on glucose, INS-1E cells, GLuc reporter luminescence; INS-1E GLuc reporter insulin secretion, 2-3 h; activation, % at 16.6 µM; 370,000 tested, 0.61% active; AID 743287;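 active = lowest replicate activation of at least 40%, so every replicate reaches that level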;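 also: 0% = median of neutral control wells and 100% = median of IBMX positive control wells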
miR-122 sensor: inhibitors of miR-122 in Huh7 cells; Huh7 miR-122 Renilla luciferase sensor, 48 h; neutral wells = 0, positive control = 100; activation (reporter increase), % at 12.5 µM; 340,000 tested, 0.3% active;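 active = mean replicate activation score at least 90 and every replicate individually at or above 90; inconclusive = only one of the two criteria met; inactive = neither criterion met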;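 also: higher luciferase means less miR-122 activity so hits act as miR-122 inhibitors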
Ecoli rRNA inh: selective bacterial rRNA inhibition in E. coli; AID 720706; 350,000 tested, 1.6% active; E. coli WT GFP vs humanized-ribosome RFP mutants, fluorescence, 24 h; active compounds read low; DMSO median 0, no signal -100; GFP signal change (wild-type ribosome), % (no concentration beside the values);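 active = significant combined selectivity score with lowered wild-type GFP, culture density cut under 30%, mutant RFP and density less affected; inactive = any of these conditions unmet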
HIV Env fusion: inhibitors of HIV Env-mediated cell fusion | inhibition, % at 12.3 µM | HeLa-JRFL Env/CEM21 cell fusion, luciferase | 360,000 tested, 1.1% active;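 active = mean replicate inhibition score of at least 50 and every replicate individually at or above 50; inconclusive = only one of the two criteria met; inactive = mean below 50 and not all replicates reaching 50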;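 also: 0% = plate neutral controls and 100% = maraviroc near 300 nM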
F508del corr: correctors of CFTR F508del function in bronchial epithelial cells. 350,000 tested, 0.36% active. activity (quench increase), % at 7.58 µM. CFBE cells, YFP halide quenching; stimulated with forskolin plus potentiator P3; % fluorescence drop versus neutral controls;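 active = mean added fluorescence quench of at least 8% versus neutral control, with both replicates also reaching 8%; inconclusive = only one of the mean or replicate conditions met; inactive = mean below 8% and not both replicates reaching 8%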;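 also: cells transiently co-express mutant CFTR-F508del with the halide-sensitive YFP; corrector assay measuring rescue of mutant channel to the surface after 24 h compound exposure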
* = called active by the depositor; ? = inconclusive; . = no result given; + = active, no number; ! = not active in a repeat; [ ] = another dose, or the depositor's remark.

SMILES	Cneo AK release	GSIS activator	miR-122 sensor	Ecoli rRNA inh	HIV Env fusion	F508del corr
CN(C)CC(=O)N[C@H]1CC[C@@H](CCNC(=O)C2CC2)O[C@@H]1CO	.	10	.	1	.	0
C[C@H](CO)N1C[C@H](C)[C@H](CN(C)S(=O)(=O)c2ccccc2)Oc2ccc(NC(=O)Cc3cn(C)c4ccccc34)cc2CC1=O	41	-1	-8[16.7 µM]	2	94*[16.7 µM]	0
Cc1onc(-c2c(F)cccc2Cl)c1-c1nnc(-c2cccc3ccccc23)o1	-2	5	-6	10	-10	2
Cc1ccccc1NC(=O)COc1ccccc1C	1	4	1	-24	-34	1
O=C(CSc1ccc(-c2ccc(Cl)cc2)nn1)N1CCCc2ccccc21	-1	-7	-7	-20	13	-1
O=Nc1c(O)c2ccccc2c2ccccc12	-6	-22	-29	-41	81*	-3
Cc1nn(C(C)(C)C)c(C)c1/C=N/OC(=O)Nc1ccc(Cl)cc1	-1	5	-9	-27*	28	0
O=C(C[C@H]1C[C@H]2c3cc(NC(=O)C4CCC4)ccc3O[C@H]2[C@H](CO)O1)NCc1ccc2c(c1)OCO2	-4	15	4[16.7 µM]	2	81*[16.7 µM]	-2
CC1CC(=O)N(c2ccc(NCCc3ccc(O)cc3)c([N+](=O)[O-])c2)C1=O (centres undefined)	-3	-32	-9	-22*	3	-2
O=C(NCCCCc1ccccc1)c1cccc(NC(=O)C2CCC2)c1	2	-12	7	-31	-14	-3
O=C(C[C@@H]1C[C@H]2c3cc(NS(=O)(=O)c4ccc(F)cc4)ccc3O[C@H]2[C@@H](CO)O1)NCc1ccncc1	0	-8	3[16.7 µM]	2	.	-4
O=C(N/N=C/c1cc(Cl)ccc1O)c1ccc(Br)cc1	.	41*	.	.	3	.
O=C1Nc2ccccc2-n2nnnc2C1N1CCN(c2ccccn2)CC1 (centres undefined)	.	101*	.	.	-4	0
COC(=O)c1sc2ccccc2c1NC(=O)c1cccs1	-1	58*	-7	-23	.	0
Cc1cc(C)c2nc(SCC(=O)NCCN3C(=O)CSC3=O)cc(C)c2c1	0	10	3	13	-8	.
Cc1ccccc1OCC(=O)Nc1cccc(C(=O)O)c1	.	7	.	-1	76*	2
O=C(Cc1ccc(Cl)cc1)N1CCc2ccccc2C1	-5	9	-4	-28*	-10	2
O=C(C[C@H]1C=C[C@H](NC(=O)Nc2ccc(C(F)(F)F)cc2)[C@H](CO)O1)NCCN1CCCC1	-2	-12	.	0	-22[16.7 µM]	-3
C[C@H](CO)N1C[C@H](C)[C@H](CN(C)S(=O)(=O)c2cn(C)cn2)Oc2ccc(NC(=O)CCC(F)(F)F)cc2CC1=O	0	23	-11[16.7 µM]	3	-16[16.7 µM]	2
Cc1ccccc1OCC(=O)Nc1ccccc1-c1ccccc1	.	9	.	-38*	28	0
CC(C)C#Cc1ccc([C@@H]2[C@H](CO)N3C(=O)CN(C(=O)NC4CCCCC4)C[C@@H]23)cc1	.	-6	.	3	21[16.7 µM]	2
O=S(=O)(c1ccccc1F)N1C[C@@H]2N[C@H](C1)C2c1ccc(/C=C/c2ccccc2)cc1 (some centres undefined)	.	171*!	.	1	.	-4
CCOC(=O)c1cccc(S(=O)(=O)N(CCO)Cc2cc3cc(OC)c(OC)cc3[nH]c2=O)c1	0	9	-2	.	-31	.
O=C(CCc1nc2ccccc2s1)Nc1ccccc1	.	4	.	.	15	.
COC(=O)C[C@@H]1CC[C@H]2[C@H](COc3ccc(NC(=O)NC(C)C)cc3C(=O)N2C)O1	1	7	0[16.7 µM]	3	5[16.7 µM]	-1
SMILES	Cneo AK release	GSIS activator	miR-122 sensor	Ecoli rRNA inh	HIV Env fusion	F508del corr
CSc1ccc(-c2nc(CN3CCCCC3c3cccnc3)c(C)o2)cc1 (centres undefined)	.	.	3	-21*	2	0
CC1(C)CC(=O)C(C2C3=C(CC(C)(C)CC3=O)Oc3ccc4ccccc4c32)C(=O)C1 (centres undefined)	.	5	.	8	-13	1
C[C@@H]1CN([C@H](C)CO)C(=O)c2c(c3ccccc3n2C)-c2ccccc2CO[C@H]1CN(C)C(=O)C1CC1	50	2	.	0	1[16.7 µM]	1
CN(C[C@H]1N[C@@H](CO)[C@@H]1c1ccc(C2=CCCC2)cc1)C(=O)c1ccccn1	1	4	-75[16.7 µM]	0	.	-2
C[C@H]1CN(C)C(=O)c2cccc(NS(C)(=O)=O)c2O[C@@H]1CN(C)C	.	-2	.	1	.	.
COc1cccc(-c2ccc(C3[C@@H]4CN(S(=O)(=O)c5cccc(OC)c5)C[C@H]3N4)cc2)c1 (some centres undefined)	.	-29	.	-6	.	21*!
COc1ccc(/C=C/C(=O)c2ccc3c(c2)OCO3)c(OC)c1	-4	11	145*	-27	-39	1
O=C1[C@H](Cc2ccc(C(F)(F)F)cc2)CCn2cc(nn2)COC[C@@H]2CCCCN12	.	5	.	-4	.	.
C[C@@H]1CN([C@@H](C)CO)S(=O)(=O)c2ccc(C#CC3CCCC3)cc2O[C@H]1CN(C)C	2	-6	2[16.7 µM]	2	9[16.7 µM]	-1
CC(=O)Nc1cccc2c1O[C@H](CN(C)C(=O)NC(C)C)[C@@H](C)CN(C)C2=O	.	4	.	-1	.	.
C[C@@H]1CN([C@@H](C)CO)C(=O)Cc2cc(NC(=O)Nc3ccccc3)ccc2O[C@@H]1CN(C)C(=O)Nc1ccc2c(c1)OCO2	-1	19	-9[16.7 µM]	2	-13[16.7 µM]	1
CN(C)C(=O)C[C@@H]1C=C[C@@H](NC(=O)C2CCOCC2)[C@@H](CO)O1	.	7	.	3	.	-1
Cc1c(CCOC(=O)CC23CC4CC(CC(C)(C4)C2)C3)sc[n+]1CC(=O)c1ccccc1	.	70	.	-63	69*	3
O=C(NCCCCc1ccccc1)c1cccc(NC(=O)C2CCCCC2)c1	1	-19	-2	-30*	-35	-2
CC(=O)Nc1ccc2c(c1)CC(=O)N(C)C[C@@H](C)[C@@H](CN(C)C(C)=O)O2	.	11	.	1	.	.
CCOC(=O)c1sc(=S)n(C)c1NC(=O)c1ccc(OC)cc1	3	6	2	-21*	22	-1
O=C(N/N=C/c1ccc([N+](=O)[O-])o1)c1cc2ccccc2o1	.	3	.	4	-73	2
CN(C)C(=O)c1ccc(-c2ccc3n(c2=O)C[C@@H]2[C@@H](CO)[C@H](C(=O)NCCc4ccccc4)N[C@H]32)cc1	48	-15	.	1	-9[16.7 µM]	.
